According to ChEMBL document CHEMBL2331531, “Synthesis and biological evaluation of urea derivatives as highly potent and selective rho kinase inhibitors” (J Med Chem, 2013):

Columns and labels:
[1] = biological target: Rho-associated protein kinase 2 (Homo sapiens, UniProt O75116); assay: Inhibition of ROCK2 (unknown origin) after 4 hrs by HTRF assay
[2] = Inhibition of ROCK-mediated myosin light chain bisphosphorylation in rat A7R5 cells after 1 hr by fluorescence assay in presence of L-alpha-lysophosphatidic acid; type: cell-based
Summary of the method: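 A7r5 cells in 20% FBS DMEM, plated 5000/well overnight, serum-starved 4 h in 0.05% FBS DMEM; compound 13333 nM to 18 nM final for 1 h, then 10 μM LPA 10 min; fixed, permeabilized, anti-ppMLC plus IR800 secondary; infrared scan, ppMLC signal normalized to TO-PRO-3 nuclear signal. IC50 as mean of two or more experiments.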

[3] = Half life in human liver microsomes; type: ADME, Microsome
[4] = Inhibition of PKA (unknown origin) after 70 mins by luminescence assay; parameters: species or system Homo sapiens
[5] = biological target: Rho-associated protein kinase 1 (Homo sapiens, UniProt Q13464); assay: Inhibition of ROCK1 (unknown origin) after 4 hrs by HTRF assay
Chain of Rho-associated protein kinase 1 (Q13464 whole entry): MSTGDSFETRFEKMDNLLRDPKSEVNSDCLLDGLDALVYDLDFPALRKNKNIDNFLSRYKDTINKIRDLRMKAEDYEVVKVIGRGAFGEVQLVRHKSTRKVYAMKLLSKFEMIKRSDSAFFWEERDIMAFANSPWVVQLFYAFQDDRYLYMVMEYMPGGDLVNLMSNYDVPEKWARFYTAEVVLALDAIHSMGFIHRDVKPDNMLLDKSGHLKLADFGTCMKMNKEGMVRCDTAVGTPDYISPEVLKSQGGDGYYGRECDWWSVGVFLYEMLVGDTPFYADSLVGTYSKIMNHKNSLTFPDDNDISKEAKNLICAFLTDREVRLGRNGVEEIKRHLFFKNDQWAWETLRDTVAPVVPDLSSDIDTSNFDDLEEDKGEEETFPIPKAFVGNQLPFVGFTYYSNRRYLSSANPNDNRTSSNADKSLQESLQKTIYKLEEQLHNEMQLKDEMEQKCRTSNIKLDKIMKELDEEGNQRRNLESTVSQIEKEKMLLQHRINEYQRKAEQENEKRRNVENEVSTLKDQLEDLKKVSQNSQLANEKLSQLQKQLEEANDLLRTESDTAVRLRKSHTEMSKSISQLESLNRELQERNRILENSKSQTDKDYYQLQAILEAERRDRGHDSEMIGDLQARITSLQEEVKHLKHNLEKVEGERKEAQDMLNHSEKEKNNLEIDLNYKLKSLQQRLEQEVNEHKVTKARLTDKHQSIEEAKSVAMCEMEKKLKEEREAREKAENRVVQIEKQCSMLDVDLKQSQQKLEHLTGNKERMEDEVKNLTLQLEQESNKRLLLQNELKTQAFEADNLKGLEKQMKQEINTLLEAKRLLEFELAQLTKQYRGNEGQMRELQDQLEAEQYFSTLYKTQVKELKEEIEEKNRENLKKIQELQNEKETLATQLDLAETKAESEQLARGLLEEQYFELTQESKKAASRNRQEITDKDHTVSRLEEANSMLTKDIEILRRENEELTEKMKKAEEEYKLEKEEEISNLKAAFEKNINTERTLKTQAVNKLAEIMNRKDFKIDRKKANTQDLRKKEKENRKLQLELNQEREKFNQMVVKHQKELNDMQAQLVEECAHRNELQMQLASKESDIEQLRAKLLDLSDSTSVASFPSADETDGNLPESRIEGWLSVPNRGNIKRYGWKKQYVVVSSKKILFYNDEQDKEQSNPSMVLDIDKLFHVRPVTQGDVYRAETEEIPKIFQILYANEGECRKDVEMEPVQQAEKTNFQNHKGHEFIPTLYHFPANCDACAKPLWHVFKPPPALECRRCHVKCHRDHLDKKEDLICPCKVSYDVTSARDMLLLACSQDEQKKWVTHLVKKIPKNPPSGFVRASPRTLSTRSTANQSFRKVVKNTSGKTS

CYP1A2 = biological target: T1, CYP1A2 (Homo sapiens, UniProt P05177); assay: Inhibition of CYP1A2 (unknown origin)-mediated phenaceten demethylation to acetaminophen at 10 uM relative to control; type: ADME; conditions: probe phenacetin (printed: phenaceten)
T1 sequence (P05177 whole entry): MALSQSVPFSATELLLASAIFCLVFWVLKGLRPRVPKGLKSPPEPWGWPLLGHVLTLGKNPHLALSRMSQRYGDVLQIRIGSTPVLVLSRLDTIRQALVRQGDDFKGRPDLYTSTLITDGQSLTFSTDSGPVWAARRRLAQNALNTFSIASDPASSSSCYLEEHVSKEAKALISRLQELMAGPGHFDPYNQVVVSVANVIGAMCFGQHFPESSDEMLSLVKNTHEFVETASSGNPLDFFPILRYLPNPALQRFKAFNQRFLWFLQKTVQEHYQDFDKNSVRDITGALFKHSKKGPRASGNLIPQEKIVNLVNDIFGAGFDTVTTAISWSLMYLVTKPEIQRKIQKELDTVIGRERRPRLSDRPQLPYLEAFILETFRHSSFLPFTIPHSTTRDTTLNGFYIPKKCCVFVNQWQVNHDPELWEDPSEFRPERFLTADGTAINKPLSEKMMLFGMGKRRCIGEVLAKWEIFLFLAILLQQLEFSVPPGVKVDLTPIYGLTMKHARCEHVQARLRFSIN

[6] = Oral bioavailability in Sprague-Dawley rat at 2 mg/kg by LC-MS/MS analysis; type: ADME, organism-based; conditions: in vivo
[7] = AUC in Sprague-Dawley rat at 1 mg/kg, iv by LC-MS/MS analysis; type: ADME, organism-based, Plasma; parameters: dose 1 mg/kg, route intravenous; conditions: Sprague-Dawley, plasma
[8] = Cmax in Sprague-Dawley rat at 1 mg/kg, iv by LC-MS/MS analysis; type: ADME, organism-based; parameters: dose 1 mg/kg, route intravenous; conditions: in vivo
CYP3A4 = CYP3A4 (Homo sapiens, UniProt P08684); assay: Inhibition of CYP3A4 (unknown origin)-mediated midazolam hydroxylation to 1'-Hydroxymidazolam at 10 uM relative to control; type: ADME; conditions: probe midazolam
Chain of CYP3A4 (P08684 whole entry): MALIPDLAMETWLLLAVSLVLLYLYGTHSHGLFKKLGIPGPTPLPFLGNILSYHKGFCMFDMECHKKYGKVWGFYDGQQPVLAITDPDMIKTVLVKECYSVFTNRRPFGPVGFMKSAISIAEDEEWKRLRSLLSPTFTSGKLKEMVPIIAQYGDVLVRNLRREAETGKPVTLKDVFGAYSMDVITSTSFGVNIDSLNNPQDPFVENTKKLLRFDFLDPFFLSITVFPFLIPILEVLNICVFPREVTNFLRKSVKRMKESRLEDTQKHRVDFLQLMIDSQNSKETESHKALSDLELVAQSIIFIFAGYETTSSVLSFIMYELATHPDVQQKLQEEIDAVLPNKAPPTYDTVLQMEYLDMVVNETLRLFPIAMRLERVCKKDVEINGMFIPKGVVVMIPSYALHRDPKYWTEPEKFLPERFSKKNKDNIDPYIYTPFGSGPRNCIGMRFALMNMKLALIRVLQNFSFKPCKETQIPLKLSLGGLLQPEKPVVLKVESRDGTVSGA

[9] = Volume of distribution in Sprague-Dawley rat at 1 mg/kg, iv by LC-MS/MS analysis; type: ADME, organism-based; parameters: dose 1 mg/kg, route intravenous; conditions: in vivo
[10] = Half life in Sprague-Dawley rat at 1 mg/kg, iv by LC-MS/MS analysis; type: ADME, organism-based; parameters: dose 1 mg/kg, route intravenous; conditions: in vivo
CYP2C9 = CYP2C9 (Homo sapiens, UniProt P11712); assay: Inhibition of CYP2C9 (unknown origin)-mediated tolbutamide hydroxylation to hydroxy tolbutamide at 10 uM relative to control; type: ADME; conditions: probe tolbutamide
Chain of CYP2C9 (P11712 whole entry): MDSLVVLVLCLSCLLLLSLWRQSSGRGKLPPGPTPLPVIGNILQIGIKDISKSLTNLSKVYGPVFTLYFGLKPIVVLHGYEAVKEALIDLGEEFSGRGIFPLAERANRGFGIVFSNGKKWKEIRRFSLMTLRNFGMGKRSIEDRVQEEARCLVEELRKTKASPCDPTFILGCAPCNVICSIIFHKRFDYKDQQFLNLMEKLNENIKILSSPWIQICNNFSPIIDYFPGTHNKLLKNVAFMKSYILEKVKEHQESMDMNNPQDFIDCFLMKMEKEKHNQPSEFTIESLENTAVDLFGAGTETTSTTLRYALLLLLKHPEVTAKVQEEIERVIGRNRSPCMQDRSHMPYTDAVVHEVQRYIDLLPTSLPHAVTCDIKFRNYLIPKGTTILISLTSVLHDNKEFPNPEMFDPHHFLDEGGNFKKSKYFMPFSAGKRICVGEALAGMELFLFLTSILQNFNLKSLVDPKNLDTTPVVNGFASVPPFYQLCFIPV

CYP2D6 = CYP2D6 (Homo sapiens, UniProt P10635); assay: Inhibition of CYP2D6 (unknown origin)-mediated bufuralol hydroxylation to 4'-Hydroxybufuralol at 10 uM relative to control; type: ADME; conditions: probe bufuralol
Chain of CYP2D6 (P10635 whole entry): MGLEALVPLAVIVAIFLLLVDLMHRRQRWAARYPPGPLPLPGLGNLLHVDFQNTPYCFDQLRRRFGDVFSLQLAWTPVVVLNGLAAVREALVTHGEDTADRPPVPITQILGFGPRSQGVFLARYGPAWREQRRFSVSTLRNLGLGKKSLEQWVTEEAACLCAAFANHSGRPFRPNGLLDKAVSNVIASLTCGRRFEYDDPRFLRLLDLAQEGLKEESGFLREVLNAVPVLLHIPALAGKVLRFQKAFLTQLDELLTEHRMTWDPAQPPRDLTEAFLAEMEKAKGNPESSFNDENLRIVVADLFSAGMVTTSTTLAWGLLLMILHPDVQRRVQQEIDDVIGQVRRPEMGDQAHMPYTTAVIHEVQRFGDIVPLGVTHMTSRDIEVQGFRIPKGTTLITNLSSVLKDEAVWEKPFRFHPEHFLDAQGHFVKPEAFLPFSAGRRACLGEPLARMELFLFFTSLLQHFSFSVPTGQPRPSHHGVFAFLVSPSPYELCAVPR

[11] = Aqueous solubility in potassium phosphate buffer at pH 5.5 after 24 hrs by HPLC analysis; type: physicochemical; conditions: pH 5.5, 24 h
[12] = Clearance in Sprague-Dawley rat at 1 mg/kg, iv by LC-MS/MS analysis; type: ADME, organism-based; parameters: dose 1 mg/kg, route intravenous; conditions: in vivo
MAP kinase p38 = MAP kinase p38 (Homo sapiens, UniProt O15264+Q15759+Q16539+P53778); assay: Inhibition of p38 (unknown origin) using biotinylated Flag-ATF2 as substrate after 30 mins by HTRF assay; type: protein assay
[13] = biological target: Mitogen-activated protein kinase 10 (Homo sapiens, UniProt P53779); assay: Inhibition of JNK3 alpha1 (unknown origin) using biotinylated Flag-ATF2 as substrate after 15 mins by HTRF assay
Chain of Mitogen-activated protein kinase 10 (P53779 whole entry): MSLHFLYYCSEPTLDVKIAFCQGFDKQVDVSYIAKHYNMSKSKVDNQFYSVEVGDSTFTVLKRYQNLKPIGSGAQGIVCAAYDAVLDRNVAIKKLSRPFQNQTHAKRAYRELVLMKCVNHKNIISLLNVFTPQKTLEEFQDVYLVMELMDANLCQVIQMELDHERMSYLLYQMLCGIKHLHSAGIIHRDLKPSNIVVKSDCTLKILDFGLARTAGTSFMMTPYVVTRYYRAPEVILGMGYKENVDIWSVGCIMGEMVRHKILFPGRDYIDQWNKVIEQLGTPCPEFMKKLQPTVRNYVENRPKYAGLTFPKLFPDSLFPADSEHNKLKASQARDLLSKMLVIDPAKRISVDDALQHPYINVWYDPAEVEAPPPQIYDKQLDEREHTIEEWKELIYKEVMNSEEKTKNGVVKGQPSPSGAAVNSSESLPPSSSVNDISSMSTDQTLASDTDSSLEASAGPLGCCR

Chain of Rho-associated protein kinase 2 (O75116 whole entry): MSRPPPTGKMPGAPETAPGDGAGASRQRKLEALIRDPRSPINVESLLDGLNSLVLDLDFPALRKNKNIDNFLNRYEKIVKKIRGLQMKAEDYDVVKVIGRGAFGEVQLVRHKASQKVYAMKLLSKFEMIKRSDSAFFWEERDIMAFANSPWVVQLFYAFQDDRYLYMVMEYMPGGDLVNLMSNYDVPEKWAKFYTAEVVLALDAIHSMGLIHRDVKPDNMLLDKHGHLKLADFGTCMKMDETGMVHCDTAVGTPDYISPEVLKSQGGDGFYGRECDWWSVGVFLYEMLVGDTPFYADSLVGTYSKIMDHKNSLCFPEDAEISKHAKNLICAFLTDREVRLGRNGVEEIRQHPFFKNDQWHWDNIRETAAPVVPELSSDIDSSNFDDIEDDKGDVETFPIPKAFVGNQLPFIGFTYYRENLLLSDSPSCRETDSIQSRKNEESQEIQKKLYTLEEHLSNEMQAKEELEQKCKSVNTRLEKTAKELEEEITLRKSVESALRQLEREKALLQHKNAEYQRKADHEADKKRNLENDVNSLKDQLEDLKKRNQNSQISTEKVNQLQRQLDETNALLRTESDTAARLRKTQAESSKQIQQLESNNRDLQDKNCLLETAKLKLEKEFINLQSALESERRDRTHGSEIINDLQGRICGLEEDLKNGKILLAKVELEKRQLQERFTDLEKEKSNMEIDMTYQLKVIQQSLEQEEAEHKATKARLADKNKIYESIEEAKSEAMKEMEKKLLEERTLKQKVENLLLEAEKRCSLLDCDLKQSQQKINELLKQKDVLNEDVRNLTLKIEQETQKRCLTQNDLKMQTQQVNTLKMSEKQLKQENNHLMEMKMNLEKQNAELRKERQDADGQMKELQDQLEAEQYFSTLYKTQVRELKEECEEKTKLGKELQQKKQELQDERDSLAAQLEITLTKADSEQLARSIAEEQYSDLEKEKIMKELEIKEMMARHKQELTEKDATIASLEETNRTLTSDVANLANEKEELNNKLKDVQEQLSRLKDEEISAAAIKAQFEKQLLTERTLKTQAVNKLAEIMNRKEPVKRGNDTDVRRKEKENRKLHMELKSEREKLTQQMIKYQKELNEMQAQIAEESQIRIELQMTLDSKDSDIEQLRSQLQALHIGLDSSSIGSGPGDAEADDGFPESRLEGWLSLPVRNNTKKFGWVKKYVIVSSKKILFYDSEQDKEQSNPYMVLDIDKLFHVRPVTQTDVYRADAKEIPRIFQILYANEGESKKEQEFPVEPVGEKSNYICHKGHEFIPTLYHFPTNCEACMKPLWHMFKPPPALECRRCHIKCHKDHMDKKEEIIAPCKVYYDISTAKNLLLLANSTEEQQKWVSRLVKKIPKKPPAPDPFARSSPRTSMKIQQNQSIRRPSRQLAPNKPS

SMILES	IC50 [1] [nM]	IC50 [2] [nM]	half-life [3] [min]	IC50 [4] [nM]	also measured
O=C(Nc1ccc(-c2cn[nH]c2)cc1)NC(CCO)c1ccccc1 (stereo not drawn)	1	48	> 120	438	–
O=C(Nc1ccc(-c2cn[nH]c2)cc1)NC(CO)c1ccccc1 (stereo not drawn)	2	150	> 120	389	–
CN(C)CCC(NC(=O)Nc1ccc(-c2cn[nH]c2)cc1)c1ccccc1 (stereo not drawn)	2	40	> 60	238	IC50 [5]: 6 nM; inhibition at 10 µM (CYP1A2): -1%; bioavailability [6]: 0%; AUC [7]: 0.5 µM·h; Cmax [8]: 200 nM; inhibition at 10 µM (CYP3A4): 10%; Vd [9]: 20 L/kg; half-life [10]: 144 min; inhibition at 10 µM (CYP2C9): 16%; inhibition at 10 µM (CYP2D6): 59%; solubility [11]: soluble; clearance [12]: 91 mL/min/kg
O=C(Nc1ccc(-c2cn[nH]c2)cc1F)N(CCO)Cc1ccccc1	14	33	> 120	1020	–
O=C(Nc1ccccc1)Nc1ccc(-c2cn[nH]c2)cc1	304	–	–	> 20000	–
O=C(NCCc1ccccc1)Nc1ccc(-c2cn[nH]c2)cc1	88	> 2700	–	3100	–
O=C(NCCCc1ccccc1)Nc1ccc(-c2cn[nH]c2)cc1	1020	–	–	> 20000	–
O=C(Nc1ccc(-c2cn[nH]c2)cc1)OCc1ccccc1	7	> 2700	–	> 20000	–
O=C(Nc1ccc(-c2cn[nH]c2)cc1)OCCc1ccccc1	55	2640	–	> 20000	–
O=C(CCc1ccccc1)Nc1ccc(-c2cn[nH]c2)cc1	24	91	–	266	–
O=C(Nc1ccc(-c2cn[nH]c2)cc1)N1CCc2ccccc2C1	280	–	–	8000	–
O=C(NCC1CCCCC1)Nc1ccc(-c2cn[nH]c2)cc1	751	–	–	> 20000	–
COc1cccc(CNC(=O)Nc2ccc(-c3cn[nH]c3)cc2)c1OC	253	–	–	> 20000	–
COc1ccc(CNC(=O)Nc2ccc(-c3cn[nH]c3)cc2)c(OC)c1	331	–	–	11200	–
COc1ccc(OC)c(CNC(=O)Nc2ccc(-c3cn[nH]c3)cc2)c1	570	–	–	> 20000	–
COc1cccc(OC)c1CNC(=O)Nc1ccc(-c2cn[nH]c2)cc1	924	–	–	13500	–
COc1ccc(CNC(=O)Nc2ccc(-c3cn[nH]c3)cc2)cc1OC	425	–	–	> 20000	–
COc1cc(CNC(=O)Nc2ccc(-c3cn[nH]c3)cc2)cc(OC)c1	281	–	–	> 20000	–
COc1ccc(CNC(=O)Nc2ccc(-c3cn[nH]c3)cc2)cc1F	357	–	–	518	–
COc1cccc(CNC(=O)N(CCN2CCCC2)c2ccc(-c3cn[nH]c3)cc2)c1	> 20000	–	–	> 20000	–

Second part, led by results:

IC50 [1] [nM]	IC50 [2] [nM]	half-life [3] [min]	IC50 [4] [nM]	SMILES	also measured
< 1	220	–	615	COc1cccc(CN(CCO)C(=O)Nc2ccc(-c3cn[nH]c3)cc2OCCO)c1	–
170	–	–	–	COc1cccc(CN(CCN(C)C)C(=O)Nc2ccc(-c3cn[nH]c3)cc2OCCN(C)C)c1	–
2	28	17	470	COc1cccc(CN(CCN(C)C)C(=O)Nc2ccc(-c3cn[nH]c3)cn2)c1	IC50 [5]: 10 nM; inhibition at 10 µM (CYP1A2): -21%; inhibition at 10 µM (CYP3A4): 8%; inhibition at 10 µM (CYP2C9): 5%; inhibition at 10 µM (CYP2D6): 51%; solubility [11]: soluble
3	67	11	18400	COc1cccc(CN(C(=O)Nc2ccc(-c3cn[nH]c3)cc2)C(C)C)c1	–
17	180	21	10500	COCCN(Cc1cccc(OC)c1)C(=O)Nc1ccc(-c2cn[nH]c2)cc1	–
< 1	8	> 120	72	COc1cccc(CN(CCN)C(=O)Nc2ccc(-c3cn[nH]c3)cc2)c1	–
3	6	25	541	COc1cccc(CN(CCN2CCCC2)C(=O)Nc2ccc(-c3cn[nH]c3)cc2)c1	IC50 [5]: 13 nM; inhibition at 10 µM (CYP1A2): 0%; bioavailability [6]: 0%; AUC [7]: 0.6 µM·h; Cmax [8]: 480 nM; inhibition at 10 µM (CYP3A4): 34%; IC50 (MAP kinase p38): > 20000 nM; Vd [9]: 4.4 L/kg; half-life [10]: 60 min; inhibition at 10 µM (CYP2C9): 24%; inhibition at 10 µM (CYP2D6): 88%; IC50 [13]: > 20000 nM; solubility [11]: soluble; clearance [12]: 71 mL/min/kg
5	18	59	228	COc1cccc(CN(CCCN2CCCC2)C(=O)Nc2ccc(-c3cn[nH]c3)cc2)c1	–
13	138	3	3820	COc1cccc(CN(CCN2CCOCC2)C(=O)Nc2ccc(-c3cn[nH]c3)cc2)c1	IC50 [5]: 58 nM; inhibition at 10 µM (CYP1A2): -37%; bioavailability [6]: 4%; AUC [7]: 0.6 µM·h; Cmax [8]: 1200 nM; inhibition at 10 µM (CYP3A4): 51%; IC50 (MAP kinase p38): > 20000 nM; Vd [9]: 3.5 L/kg; half-life [10]: 132 min; inhibition at 10 µM (CYP2C9): 68%; inhibition at 10 µM (CYP2D6): 82%; IC50 [13]: > 20000 nM; solubility [11]: soluble; clearance [12]: 63 mL/min/kg
4	84	4	724	COc1cccc(CN(CCCN2CCOCC2)C(=O)Nc2ccc(-c3cn[nH]c3)cc2)c1	–
5	17	11	338	COc1cccc(CN(CCN2CCCCC2)C(=O)Nc2ccc(-c3cn[nH]c3)cc2)c1	IC50 [5]: 14 nM; inhibition at 10 µM (CYP1A2): 18%; bioavailability [6]: 0%; AUC [7]: 0.4 µM·h; Cmax [8]: 530 nM; inhibition at 10 µM (CYP3A4): 61%; IC50 (MAP kinase p38): > 20000 nM; Vd [9]: 4.3 L/kg; half-life [10]: 60 min; inhibition at 10 µM (CYP2C9): 56%; inhibition at 10 µM (CYP2D6): 87%; IC50 [13]: > 20000 nM; solubility [11]: soluble; clearance [12]: 86 mL/min/kg
4	75	14	822	COc1cccc(CN(CCCN2CCCCC2)C(=O)Nc2ccc(-c3cn[nH]c3)cc2)c1	–
2	40	112	4870	COc1cccc(C(CCO)NC(=O)Nc2ccc(-c3cn[nH]c3)cc2)c1 (stereo not drawn)	IC50 [5]: 11 nM; inhibition at 10 µM (CYP1A2): 3%; bioavailability [6]: 4%; AUC [7]: 7.9 µM·h; Cmax [8]: 12000 nM; inhibition at 10 µM (CYP3A4): 37%; Vd [9]: 0.25 L/kg; half-life [10]: 42 min; inhibition at 10 µM (CYP2C9): 67%; inhibition at 10 µM (CYP2D6): 37%; solubility [11]: soluble; clearance [12]: 5.9 mL/min/kg
87	–	–	> 20000	COc1cccc(CNC(=O)N(C)c2ccc(-c3cn[nH]c3)cc2)c1	–
611	–	–	> 20000	COc1cccc(CNC(=O)N(CCO)c2ccc(-c3cn[nH]c3)cc2)c1	–
2980	–	–	4200	COc1cccc(CNC(=O)N(CCN(C)C)c2ccc(-c3cn[nH]c3)cc2)c1	–
3320	–	–	12000	COc1cccc(CNC(=O)N(CCCN(C)C)c2ccc(-c3cn[nH]c3)cc2)c1	–
1	44	25	4670	CCN(Cc1cccc(OC)c1)C(=O)Nc1ccc(-c2cn[nH]c2)cc1	–
1	4	25	1700	COc1cccc(CN(C(=O)Nc2ccc(-c3cn[nH]c3)cc2)C2CC2)c1	–
